Laboratory results taken from ChEMBL document CHEMBL3739271, “Synthesis and evaluation of a series of resveratrol analogues as potent anti-cancer agents that target tubulin” (2015).

What was measured:
Format in all cases: functional
[1] = Cytotoxicity against human SKOV3 cells by SRB assay; conditions: SK-OV-3
Method in brief: (§1)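 NCI 60 human tumor cell line panel, sulforhodamine B (SRB) protein-stain read-out. Compounds were first screened at a single dose of 10^-5 M, and selected compounds were then tested in a five-dose format. GI50 is the drug concentration giving a 50% reduction in net protein increase relative to control cells.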

[2] = Cytotoxicity against human SF539 cells by SRB assay; conditions: SF-539; method in brief: as §1
[3] = Cytotoxicity against human COLO205 cells by SRB assay; conditions: COLO 205; method in brief: as §1
[4] = Cytotoxicity against human SNB19 cells by SRB assay; conditions: SNB-19; method in brief: as §1
[5] = Cytotoxicity against human UACC62 cells by SRB assay; conditions: UACC-62; method in brief: as §1
[6] = Cytotoxicity against human UO31 cells by SRB assay; conditions: UO-31; method in brief: as §1
[7] = Cytotoxicity against human OVCAR4 cells by SRB assay; conditions: OVCAR-4; method in brief: as §1
[8] = Cytotoxicity against human RPMI8226 cells by SRB assay; conditions: RPMI-8226; method in brief: as §1
[9] = Cytotoxicity against human LOXIMVI cells by SRB assay; conditions: LOX IMVI
Method in brief: (§2)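 NCI 60-cell-line panel using sulforhodamine B protein stain. Initial single-dose screen at 10^-5 M, then five-dose testing. GI50 is the drug concentration giving a 50% reduction in net protein increase relative to control cells.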

[10] = Cytotoxicity against human IGROV1 cells by SRB assay; conditions: IGROV-1; method in brief: as §2
[11] = tested on: HT-29; experiment: Cytotoxicity against human HT-29 cells by SRB assay; method in brief: as §1
[12] = tested on: MDA-MB-435; experiment: Cytotoxicity against human MDA-MB-435 cells by SRB assay; method in brief: as §1
[13] = Cytotoxicity against human Hs578T cells by SRB assay; conditions: Hs-578T; method in brief: as §1
[14] = Cytotoxicity against human MOLT4 cells by SRB assay; conditions: MOLT-4; method in brief: as §1
[15] = Cytotoxicity against human HOP92 cells by SRB assay; conditions: HOP-92; method in brief: as §1
[16] = tested on: SR; experiment: Cytotoxicity against human SR cells by SRB assay; method in brief: as §1
[17] = Cytotoxicity against human SNB75 cells by SRB assay; conditions: SNB-75; method in brief: as §1
[18] = tested on: NCI-H522; experiment: Cytotoxicity against human NCI-H522 cells by SRB assay; method in brief: as §1
[19] = Cytotoxicity against human HCT15 cells by SRB assay; conditions: HCT-15; method in brief: as §1
[20] = tested on: SK-MEL-5; experiment: Cytotoxicity against human SK-MEL-5 cells by SRB assay; method in brief: as §1
[21] = tested on: M14; experiment: Cytotoxicity against human M14 cells by SRB assay; method in brief: as §1
[22] = tested on: MV4-11; experiment: Anti-leukemia activity against human MV4-11 cells after 48 hrs by Annexin-V staining; conditions: MV4-11, 48 h, read-out: LD50 (the source's name)
Method in brief: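 MV4-11 AML cells exposed to increasing compound concentrations for 24 and 48 h. Viability measured by Annexin V/7-AAD staining and expressed as percent Annexin V-/7-AAD- cells relative to control. N = 5, error bars SD. LD50 values derived from these curves.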

[23] = Cytotoxicity against human SW620 cells by SRB assay; conditions: SW-620; method in brief: as §1
[24] = tested on: A498; experiment: Cytotoxicity against human A498 cells by SRB assay; method in brief: as §1
[25] = tested on: KM12; experiment: Cytotoxicity against human KM12 cells by SRB assay; method in brief: as §1
[26] = tested on: MDA-MB-231; experiment: Cytotoxicity against human MDA-MB-231 cells by SRB assay; method in brief: as §1
[27] = tested on: MCF7; experiment: Cytotoxicity against human MCF7 cells by SRB assay; method in brief: as §1
[28] = Cytotoxicity against human OVCAR3 cells by SRB assay; conditions: OVCAR-3; method in brief: as §1
[29] = tested on: K562; experiment: Cytotoxicity against human K562 cells by SRB assay; method in brief: as §1
[30] = Cytotoxicity against human HCC2998 cells by SRB assay; conditions: HCC 2998; method in brief: as §1
[31] = Cytotoxicity against human HCT116 cells by SRB assay; conditions: HCT-116; method in brief: as §1
[32] = tested on: U-251; experiment: Cytotoxicity against human U251 cells by SRB assay; method in brief: as §1
[33] = tested on: MDA-MB-468; experiment: Cytotoxicity against human MDA-MB-468 cells by SRB assay; method in brief: as §1
[34] = tested on: NCI-H23; experiment: Cytotoxicity against human NCI-H23 cells by SRB assay; method in brief: as §1
[35] = tested on: A549; experiment: Cytotoxicity against human A549 cells by SRB assay; method in brief: as §1
[36] = tested on: NCI/ADR-RES; experiment: Cytotoxicity against human NCI/ADR-RES cells by SRB assay; method in brief: as §1
[37] = tested on: ACHN; experiment: Cytotoxicity against human ACHN cells by SRB assay; method in brief: as §1
[38] = Cytotoxicity against human HOP62 cells by SRB assay; conditions: HOP-62; method in brief: as §1
[39] = tested on: CCRF-CEM; experiment: Cytotoxicity against human CCRF-CEM cells by SRB assay; method in brief: as §1
[40] = Cytotoxicity against human HL-60(TB) cells by SRB assay; method in brief: as §2
[41] = tested on: SK-MEL-28; experiment: Cytotoxicity against human SK-MEL-28 cells by SRB assay; method in brief: as §1
[42] = tested on: 786-0; experiment: Cytotoxicity against human 786-0 cells by SRB assay; method in brief: as §1
[43] = Cytotoxicity against human SF295 cells by SRB assay; conditions: SF-295; method in brief: as §1
[44] = Cytotoxicity against human SF268 cells by SRB assay; conditions: SF-268; method in brief: as §1
[45] = tested on: CAKI-1; experiment: Cytotoxicity against human CAKI-1 cells by SRB assay; method in brief: as §1
[46] = tested on: SK-MEL-2; experiment: Cytotoxicity against human SK-MEL-2 cells by SRB assay; method in brief: as §1

COc1ccc(/C=C(\C#N)c2ccc(OC)c(OC)c2)cc1O
GI50 [1]: 50 nM
GI50 [2]: 20 nM
GI50 [3]: 1240 nM
GI50 [4]: 50 nM
GI50 [5]: 20 nM
GI50 [6]: 60 nM
GI50 [7]: 1560 nM
GI50 [8]: 40 nM
GI50 [9]: 60 nM
GI50 [10]: 60 nM
GI50 [11]: 570 nM
GI50 [12]: < 10 nM
GI50 [13]: 30 nM
GI50 [14]: 50 nM
GI50 [15]: 1690 nM
GI50 [16]: 20 nM
GI50 [17]: 20 nM
GI50 [18]: < 10 nM
GI50 [19]: 40 nM
GI50 [20]: 40 nM
GI50 [21]: 30 nM
CC50 [22]: 353 nM
GI50 [23]: 40 nM
GI50 [24]: 20 nM
GI50 [25]: 20 nM
GI50 [26]: 40 nM
GI50 [27]: 30 nM
GI50 [28]: 20 nM
GI50 [29]: 20 nM
GI50 [30]: 1810 nM
GI50 [31]: 40 nM
GI50 [32]: 40 nM
GI50 [33]: 40 nM
GI50 [34]: 70 nM
GI50 [35]: 210 nM
GI50 [36]: 20 nM
GI50 [37]: 80 nM
GI50 [38]: 30 nM
GI50 [39]: 30 nM
GI50 [40]: 30 nM
GI50 [41]: 1110 nM
GI50 [42]: 360 nM
GI50 [43]: 100 nM
GI50 [44]: 60 nM

COc1ccc(/C=C\c2cc(OC)c(OC)c(OC)c2)cc1O [COMBRETASTATIN A4]
GI50 [1]: 59 nM
GI50 [2]: 3 nM
GI50 [3]: 100 nM
GI50 [45]: 26 nM
GI50 [4]: 4 nM
GI50 [5]: 6 nM
GI50 [6]: 19 nM
GI50 [7]: 14 nM
GI50 [8]: 3 nM
GI50 [9]: 3 nM
GI50 [10]: 15 nM
GI50 [11]: 100 nM
GI50 [14]: 3 nM
GI50 [46]: 4 nM
GI50 [15]: 3 nM
GI50 [16]: 3 nM
GI50 [17]: 8 nM
GI50 [18]: 2 nM
GI50 [19]: 4 nM
GI50 [20]: 4 nM
GI50 [21]: 3 nM
GI50 [23]: 3 nM
GI50 [24]: 6 nM
GI50 [25]: 5 nM
GI50 [28]: 2 nM
GI50 [29]: 2 nM
GI50 [30]: 63 nM
GI50 [31]: 3 nM
GI50 [32]: 4 nM
GI50 [34]: 3 nM
GI50 [35]: 16 nM
GI50 [37]: 6 nM
GI50 [38]: 3 nM
GI50 [39]: 3 nM
GI50 [40]: 2 nM
GI50 [41]: 8 nM
GI50 [42]: 100 nM
GI50 [43]: 4 nM
GI50 [44]: 6 nM

COc1ccc(/C=C(/C#N)c2ccc(OC)c(OC)c2)cc1O
GI50 [1]: 50 nM
GI50 [2]: 20 nM
GI50 [3]: 1260 nM
GI50 [45]: 420 nM
GI50 [4]: 40 nM
GI50 [6]: 90 nM
GI50 [7]: 1070 nM
GI50 [8]: 50 nM
GI50 [9]: 70 nM
GI50 [10]: 70 nM
GI50 [11]: 620 nM
GI50 [12]: < 10 nM
GI50 [13]: 30 nM
GI50 [14]: 70 nM
GI50 [15]: 860 nM
GI50 [16]: 30 nM
GI50 [17]: 20 nM
GI50 [18]: 10 nM
GI50 [19]: 30 nM
GI50 [20]: 50 nM
GI50 [21]: 20 nM
CC50 [22]: 409 nM
GI50 [23]: 40 nM
GI50 [24]: 20 nM
GI50 [25]: 40 nM
GI50 [26]: 50 nM
GI50 [27]: 30 nM
GI50 [28]: 20 nM
GI50 [29]: 30 nM
GI50 [30]: 170 nM
GI50 [31]: 30 nM
GI50 [32]: 50 nM
GI50 [33]: 40 nM
GI50 [34]: 80 nM
GI50 [35]: 250 nM
GI50 [36]: 20 nM
GI50 [37]: 90 nM
GI50 [38]: 30 nM
GI50 [39]: 40 nM
GI50 [40]: 30 nM
GI50 [41]: 1270 nM
GI50 [42]: 240 nM
GI50 [43]: 580 nM
GI50 [44]: 80 nM

COc1cc(/C=C(\C#N)c2cc(OC)c(OC)c(OC)c2)cc(OC)c1
GI50 [1]: 14400 nM
GI50 [2]: 6600 nM
GI50 [3]: 5160 nM
GI50 [45]: 6190 nM
GI50 [4]: 5460 nM
GI50 [5]: 2420 nM
GI50 [6]: 1920 nM
GI50 [7]: 7480 nM
GI50 [8]: 6640 nM
GI50 [9]: 5310 nM
GI50 [10]: 14600 nM
GI50 [11]: 4240 nM
GI50 [12]: 1630 nM
GI50 [13]: 16700 nM
GI50 [14]: 28200 nM
GI50 [46]: 5440 nM
GI50 [15]: 3570 nM
GI50 [16]: 4140 nM
GI50 [17]: 2670 nM
GI50 [18]: 20500 nM
GI50 [19]: 4470 nM
GI50 [20]: 4700 nM
GI50 [21]: 4450 nM
GI50 [23]: 5170 nM
GI50 [24]: 1290 nM
GI50 [25]: 4970 nM
GI50 [26]: 4830 nM
GI50 [27]: 4350 nM
GI50 [28]: 6690 nM
GI50 [29]: 3140 nM
GI50 [30]: 97000 nM
GI50 [31]: 6050 nM
GI50 [32]: 7820 nM
GI50 [33]: 3440 nM
GI50 [34]: 43000 nM
GI50 [35]: 6350 nM
GI50 [36]: 3250 nM
GI50 [37]: 9780 nM
GI50 [38]: 7630 nM
GI50 [39]: 51200 nM
GI50 [40]: 68600 nM
GI50 [41]: 14000 nM
GI50 [42]: 13000 nM
GI50 [43]: 5330 nM
GI50 [44]: 25300 nM
